Measurements taken from ChEMBL document CHEMBL1129963, “Sulfonimidamide analogs of oncolytic sulfonylureas” (J Med Chem, 1997).
≈ marks a conversion by molar mass, not a printed value. One block for each compound: values may come before it.

Legend:
CCRF-CEM = assay: In vitro cytotoxicity against CCRF-CEM cells; format: functional, cell-based; settings: Homo sapiens
How it was run: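 CCRF-CEM cells were grown in culture for 72 h with compound. The value is the concentration that inhibited growth to 50% of control growth.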

Mus musculus [1] = assay: In vivo antitumor activity against subaxillary implanted 6C3HED lymphosarcoma implanted in C3H mice at a dose of 300 mg/kg administered perorally twice daily for a period of 8 days.; format: functional; settings: 192 h, route oral
How it was run: (§1)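 6C3HED lymphosarcoma was carried in C3H mice. Compound was dosed at the stated route and schedule for 8 days (daily, twice daily, or days 1, 3, 5, 7) and tumor growth inhibition was scored against controls. The table value is the lowest dose giving >80% inhibition, or the highest dose tested. Deaths per group were recorded.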

Mus musculus [2] = assay: In vivo antitumor activity of compound against subaxillary implanted 6C3HED lymphosarcoma implanted in C3H mice at a dose of 300 mg/kg administered intraperitoneally daily for a period of 8 days.; format: functional; settings: ip, 192 h, route intraperitoneal; how it was run: as §1
Mus musculus [3] = assay: (§2) Metabolic breakdown to the o-sulfate of p-chloroaniline (2-amino-5-chlorophenyl sulfate) by giving 100 mg/kg oral doses of the compound; format: functional
How it was run: (§3)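 Groups of two to four mice received single 100 mg/kg oral doses of each compound. Urine was pooled over 0-24 h, and the 2-amino-5-chlorophenyl sulfate excreted in 24 h per mouse was quantified as the marker of p-chloroaniline release.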

Mus musculus [4] = assay: In vivo antitumor activity against subaxillary implanted 6C3HED lymphosarcoma implanted in C3H mice at a dose of 150 mg/kg administered perorally twice daily for a period of 8 days.; format: functional; settings: for inhibition in vivo at 150 mg/kg: Mus musculus, 6C3HED, po, 192 h; for Inhibition: route oral, 150 mg/kg; how it was run: as §1
Mus musculus [5] = assay: (§4) In vivo antitumor activity of compound against subaxillary implanted 6C3HED lymphosarcoma implanted in C3H mice at a dose of 75 mg/kg administered perorally twice daily for a period of 8 days.; format: functional; settings: 192 h, route oral; how it was run: as §1
Mus musculus [6] = assay: In vivo antitumor activity of compound against subaxillary implanted 6C3HED lymphosarcoma implanted in C3H mice at a dose of 4.0 mg/kg administered intraperitoneally twice daily for a period of 8 days.; format: functional; settings: ip, 192 h, route intraperitoneal; how it was run: as §1
Mus musculus [7] = assay: In vivo antitumor activity of compound against subaxillary implanted 6C3HED lymphosarcoma implanted in C3H mice at a dose of 50 mg/kg administered perorally twice daily for a period of 8 days.; format: functional; settings: 192 h, route oral; how it was run: as §1
Mus musculus [8] = assay: In vivo antitumor activity of compound against subaxillary implanted 6C3HED lymphosarcoma implanted in C3H mice at a dose of 150 mg/kg administered perorally daily for a period of 8 days.; format: functional; settings: 192 h, route oral; how it was run: as §1
[9] = as §2; format: ADME, organism-based; parameters: dose 100 mg/kg, route oral; settings: in vivo; how it was run: as §3
Mus musculus [10] = assay: In vivo antitumor activity of compound against subaxillary implanted 6C3HED lymphosarcoma implanted in C3H mice at a dose of 25 mg/kg administered perorally daily for a period of 8 days.; format: functional; settings: 192 h, route oral; how it was run: as §1
[11] = % dose converted to 4-(S-amino-N-{[(4-chlorophenyl)amino]carbonyl}sulfonimidoyl)benzoic acid (compound 41); format: ADME
Mus musculus [12] = assay: as §4; format: functional; settings: route oral
How it was run: (§5)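 Oral dosing twice daily for 8 days in C3H mice bearing 6C3HED lymphosarcoma. Read-out is percent tumor growth inhibition relative to controls, with deaths per group also recorded. The full in vivo protocol is given in an earlier report.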

[13] = % dose converted to 2-amino-5-chlorophenyl sulfate; format: ADME; how it was run: as §3
Mus musculus [14] = assay: In vivo antitumor activity against subaxillary implanted 6C3HED lymphosarcoma implanted in C3H mice at a dose of 300 mg/kg administered perorally daily for a period of 8 days.; format: functional; settings: 192 h, route oral; how it was run: as §1
Mus musculus [15] = assay: In vivo antitumor activity of compound against subaxillary implanted 6C3HED lymphosarcoma implanted in C3H mice at a dose of 150 mg/kg administered intraperitoneally daily for a period of 8 days.; format: functional; settings: ip, 192 h, route intraperitoneal; how it was run: as §1
Mus musculus [16] = assay: In vivo antitumor activity of compound against subaxillary implanted 6C3HED lymphosarcoma implanted in C3H mice at a dose of 150 mg/kg administered perorally twice daily for a period of 8 days; Toxic; format: functional, organism-based; parameters: dose 150 mg/kg; how it was run: as §1
Mus musculus [17] = assay: In vivo antitumor activity of compound against subaxillary implanted 6C3HED lymphosarcoma implanted in C3H mice at a dose of 25 mg/kg administered perorally twice daily for a period of 8 days.; format: functional; settings: route oral; how it was run: as §5

SMILES: COC(=O)c1ccc([S+](N)([O-])=NC(=O)Nc2ccc(Cl)cc2)cc1 (centres undefined)
- IC50 (CCRF-CEM): > 20 µg/mL
- inhibition in vivo at 300 mg/kg (Mus musculus [1]): 0%

SMILES: Cc1ccc([S+](N)([O-])=NC(=O)Nc2ccc(C(F)(F)F)cc2)cc1 (centres undefined)
- IC50 (CCRF-CEM): > 20 µg/mL

SMILES: CCCCNC(=O)N=[S+](N)([O-])c1ccc(C)cc1 (centres undefined)
- inhibition in vivo at 300 mg/kg (Mus musculus [2]): 12%
- IC50 (CCRF-CEM): > 20 µg/mL

SMILES: Cc1ccc([S+](N)([O-])=NC(=O)Nc2ccc(Cl)c(Cl)c2)cc1 (centres undefined)
- IC50 (CCRF-CEM): > 20 µg/mL
- inhibition in vivo at 300 mg/kg (Mus musculus [1]): 14%

SMILES: O=C(Nc1ccc(Cl)cc1)NS(=O)(=O)c1ccc2c(c1)CCC2 [SULOFENUR]
- Activity (Mus musculus [3]): 0.37 µM
- inhibition in vivo at 150 mg/kg (Mus musculus [4]): 91%

SMILES: N[S+]([O-])(=NC(=O)Nc1ccc(Cl)cc1)c1ccc(CO)cc1 (centres undefined)
- IC50 (CCRF-CEM): > 20 µg/mL
- inhibition in vivo at 75 mg/kg (Mus musculus [5]): 99%

SMILES: Cc1ccc([S+](N)([O-])=NC(=O)Nc2ccc(Cl)cc2)cc1C (centres undefined)
- IC50 (CCRF-CEM): > 20 µg/mL
- inhibition in vivo at 4 mg/kg (Mus musculus [6]): 97%

SMILES: N[S+]([O-])(=NC(=O)Nc1ccc(Cl)cc1)c1ccc(Cl)cc1 (centres undefined)
- inhibition in vivo at 50 mg/kg (Mus musculus [7]): 80%
- IC50 (CCRF-CEM): 12.3 µg/mL (≈ 35.7 µM)

- Activity [9]: 1.2 µM
SMILES: CN[S+]([O-])(=NC(=O)Nc1ccc(Cl)cc1)c1ccc(C)cc1 (centres undefined)
- IC50 (CCRF-CEM): > 20 µg/mL
- inhibition in vivo at 150 mg/kg (Mus musculus [8]): 93%

SMILES: CC(C)(C)c1ccc([S+](N)([O-])=NC(=O)Nc2ccc(Cl)cc2)cc1 (centres undefined)
- IC50 (CCRF-CEM): 1.7 µg/mL (≈ 4.65 µM)
- inhibition in vivo at 300 mg/kg (Mus musculus [1]): 11%

SMILES: Cc1ccc(S(=O)(=O)NC(=O)Nc2ccc(Cl)cc2)cc1 [LY-181984]
- Activity (Mus musculus [3]): 1.02 µM
- inhibition in vivo at 150 mg/kg (Mus musculus [4]): 93%

SMILES: CN[S+]([O-])(=NC(=O)Nc1ccc(Cl)cc1)c1ccc(C)c(C)c1 (centres undefined)
- IC50 (CCRF-CEM): 16.2 µg/mL (≈ 46 µM)
- inhibition in vivo at 25 mg/kg (Mus musculus [10]): 98%

SMILES: Cc1ccc([S+](N)([O-])=NC(=O)Nc2ccc(Cl)cc2)cc1 (single isomer, unassigned; (-))
- Dose converted [11]: 18%
- inhibition in vivo at 75 mg/kg (Mus musculus [5]): 100%
- Inhibition (Mus musculus [4]): 100%
- Lethality (Mus musculus [12]): 60%
- Dose converted [13]: 4.7%
- Activity [9]: 0.58 µM

SMILES: Cc1ccc([S+]([O-])(=NC(=O)Nc2ccc(Cl)cc2)NCCc2ccccc2)cc1 (centres undefined)
- IC50 (CCRF-CEM): 5.3 µg/mL (≈ 12.4 µM)
- inhibition in vivo at 300 mg/kg (Mus musculus [1]): 48%

SMILES: Cc1ccc([S+](N)([O-])=NC(=O)Nc2ccc(Br)cc2)cc1 (centres undefined)
- IC50 (CCRF-CEM): > 20 µg/mL
- inhibition in vivo at 150 mg/kg (Mus musculus [4]): 100%

SMILES: CCCCN(C(C)=O)[S+]([O-])(=NC(=O)N(C(C)=O)c1ccc(Cl)cc1)c1ccc(C)cc1 (centres undefined)
- IC50 (CCRF-CEM): 2.9 µg/mL (≈ 6.25 µM)
- inhibition in vivo at 300 mg/kg (Mus musculus [1]): 10%

SMILES: Cc1ccc([S+]([O-])(=NC(=O)Nc2ccc(Cl)cc2)Nc2ccccc2)cc1 (centres undefined)
- IC50 (CCRF-CEM): 7 µg/mL (≈ 17.5 µM)
- inhibition in vivo at 300 mg/kg (Mus musculus [14]): 5%

SMILES: Cc1ccc([S+](N)([O-])=NC(=O)Nc2ccc(OCc3ccccc3)cc2)cc1 (centres undefined)
- IC50 (CCRF-CEM): > 20 µg/mL
- inhibition in vivo at 300 mg/kg (Mus musculus [1]): 5%

SMILES: CN[S+]([O-])(=NC(=O)N(C)c1ccc(Cl)cc1)c1ccc(C)cc1 (centres undefined)
- IC50 (CCRF-CEM): > 20 µg/mL
- inhibition in vivo at 150 mg/kg (Mus musculus [4]): 91%

SMILES: Cc1ccc([S+](N)([O-])=NC(=O)Nc2ccc(Cl)cc2)cc1 (stereo in doubt; 14)
- inhibition in vivo at 50 mg/kg (Mus musculus [7]): 95%
- inhibition in vivo at 300 mg/kg (Mus musculus [2]): 98%
- inhibition in vivo at 150 mg/kg (Mus musculus [15]): 92%
- IC50 (CCRF-CEM): > 20 µg/mL
- inhibition in vivo at 300 mg/kg (Mus musculus [14]): 89%
- Activity [9]: < 0.2 µM

SMILES: CN[S+]([O-])(=NC(=O)Nc1ccc(Cl)cc1)c1ccc2c(c1)CCC2 (centres undefined)
- IC50 (CCRF-CEM): 10.8 µg/mL (≈ 29.7 µM)
- inhibition in vivo at 150 mg/kg (Mus musculus [4]): 75%

SMILES: Cc1ccc([S+](N)([O-])=NC(=O)Nc2ccc(Cl)cc2)cc1 (stereo in doubt; 16(+))
- Dose converted [11]: 17%
- Inhibition (Mus musculus [4]): 5%
- Dose converted [13]: < 0.3%

SMILES: N[S+]([O-])(=NC(=O)Nc1ccc(Cl)cc1)c1ccc(C(F)(F)F)cc1 (centres undefined)
- IC50 (CCRF-CEM): 15.2 µg/mL (≈ 40.2 µM)
- inhibition (Mus musculus [16]): Toxic
- Lethality (Mus musculus [17]): 100%

SMILES: Cc1ccc([S+]([O-])(=NC(=O)Nc2ccc(Cl)cc2)NCCO)cc1 (centres undefined)
- IC50 (CCRF-CEM): > 20 µg/mL
- inhibition in vivo at 300 mg/kg (Mus musculus [14]): 60%

SMILES: CC(=O)N[S+]([O-])(=NC(=O)Nc1ccc(Cl)cc1)c1ccc(C)cc1 (centres undefined)
- IC50 (CCRF-CEM): > 20 µg/mL
- inhibition in vivo at 300 mg/kg (Mus musculus [1]): 84%

SMILES: N[S+]([O-])(=NC(=O)Nc1ccc(Cl)cc1)c1ccc(C=O)cc1 (centres undefined)
- inhibition in vivo at 150 mg/kg (Mus musculus [15]): 80%
- IC50 (CCRF-CEM): 5.6 µg/mL (≈ 16.6 µM)

SMILES: Cc1ccc([S+]([O-])(=NC(=O)Nc2ccc(Cl)cc2)N(C)C)cc1 (centres undefined)
- IC50 (CCRF-CEM): > 20 µg/mL
- inhibition in vivo at 300 mg/kg (Mus musculus [1]): 63%
